According to ChEMBL document CHEMBL1221294, “Novel nucleosides as potent influenza viral inhibitors” (Bioorg Med Chem, 2010):
≈ marks a conversion by molar mass, not a printed value. Calls of active or inactive are those of the source. The rule behind the calls is not given here.

What was measured:
[1] = system: Influenza A virus; experiment: Antiviral activity against Influenza A virus H5N1 Vietnam/1203/2004H infected in MDCK cells at up to 100 uM; format: functional, organism-based; details: A/Viet Nam/1203/2004(H5N1)
[2] = system: Influenza B virus; experiment: Antiviral activity against Influenza B virus Florida/4/2006 infected in MDCK cells at up to 100 uM; format: functional, cell-based; details: B/Florida/4/2006
[3] = system: Influenza A virus; experiment: Antiviral activity against Influenza A virus H5N1 Vietnam/1203/2004H infected in MDCK cells; format: functional, organism-based; details: A/Viet Nam/1203/2004(H5N1)
[4] = system: Influenza B virus; experiment: Antiviral activity against Influenza B virus Florida/4/2006 infected in MDCK cells; format: functional, cell-based; details: B/Florida/4/2006, MDCK
[5] = system: MDCK; experiment: Cytotoxicity against MDCK cells; format: cell-based; details: Canis lupus familiaris
Procedure, shortened: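 Run in MDCK cells, two uninfected toxicity-control wells per compound concentration alongside the infected wells. Neutral red uptake in these wells is read spectrophotometrically to give an NR IC50. The wells are also examined microscopically against untreated normal cells for enlargement, granularity, rounding, detachment and similar changes. The IC50 from these observations is derived by regression analysis.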

[6] = system: Influenza A virus; experiment: Antiviral activity against Influenza A virus H5N1 Vietnam/1203/2004H infected in MDCK cells assessed as increase of neutral red uptake; format: functional, organism-based; details: A/Viet Nam/1203/2004(H5N1)
Procedure, shortened: (§1)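 Neutral red dye uptake read-out run in MDCK cells. Cells not damaged by virus take up more dye, which is measured on a microplate reader. The EC50 is derived from dye uptake.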

[7] = system: Influenza B virus; experiment: Antiviral activity against Influenza B virus Florida/4/2006 infected in MDCK cells assessed as increase of neutral red uptake; format: functional, cell-based; details: B/Florida/4/2006, MDCK; procedure, shortened: as §1
[8] = system: Influenza B virus; experiment: Antiviral activity against Influenza B virus Florida/4/2006 infected in MDCK cells assessed as reduction of viral yeild; format: functional; details: B/Florida/4/2006, MDCK
[9] = system: Influenza B virus; experiment: Antiviral activity against Influenza B virus Florida/4/2006 infected in MDCK cells assessed as reduction of virus-induced cytopathogenicity by confocal microscopic analysis; format: functional, cell-based; details: B/Florida/4/2006, MDCK
[10] = system: Influenza A virus; experiment: Antiviral activity against Influenza A virus H5N1 Vietnam/1203/2004H infected in MDCK cells assessed as reduction of virus-induced cytopathogenicity by confocal microscopic analysis; format: functional, organism-based; details: A/Viet Nam/1203/2004(H5N1)
[11] = Selectivity index, IC50 for MDCK cells to EC50 for Influenza B virus Florida/4/2006 infected in MDCK cells assessed as increase of neutral red uptake; format: functional
Procedure, shortened: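 Run in MDCK cells. Antiviral EC50 comes from neutral red uptake, since undamaged cells take up more dye, read on a microplate reader. Cytotoxicity uses neutral red in uninfected, compound-treated toxicity control wells run alongside, read spectrophotometrically to give NR IC50. SI = IC50/EC50.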

[12] = Selectivity index, IC50 for MDCK cells to EC90 for Influenza B virus Florida/4/2006 infected in MDCK cells assessed as reduction of viral yield; format: functional
Procedure, shortened: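 Retest in MDCK cells of compounds active by neutral red, with virus yield reduction measured on the same plate as CPE inhibition. A known active drug is the parallel positive control. EC90 is the concentration lowering virus yield by 1 log10. SI is the ratio of cytotoxic IC50 to EC90.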

[13] = Selectivity index, IC50 for MDCK cells to EC50 for Influenza B virus Florida/4/2006 infected in MDCK cells assessed as reduction of virus-induced cytopathogenicity by confocal microscopic analysis; format: functional
Procedure, shortened: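 CPE inhibition in MDCK cells, scored microscopically. At each concentration, two uninfected treated wells are examined for morphology changes against normal control cells: enlargement, granularity, ragged edges, filmy appearance, rounding or detachment. Cytotoxic IC50 is found by regression analysis. SI = IC50/EC50.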

[14] = system: Influenza A virus; experiment: Antiviral activity against Influenza A virus H5N1 Vietnam/1203/2004H infected in MDCK cells assessed as reduction of viral yeild; format: functional; details: A/Viet Nam/1203/2004(H5N1)

CC(=O)O[C@@]1(C)[C@@H](COC(=O)c2ccccc2)O[C@H](n2cnc3c(NCc4ccc(F)cc4)ncnc32)[C@]1(C)F
Activity [1]: inactive
Activity [2]: inactive

CCOc1ncnc2c1ncn2[C@H]1O[C@H](COC(=O)c2ccccc2)[C@](C)(OC(C)=O)[C@@]1(C)F
Activity [1]: inactive
Activity [2]: inactive

C[C@]1(O)[C@@H](CO)O[C@H](n2cnc3c(O)ncnc32)[C@]1(C)F
Activity [1]: inactive
Activity [2]: inactive

CCOc1ncnc2c1ncn2[C@@H]1O[C@H](COC(=O)c2ccccc2)[C@](C)(OC(C)=O)[C@@]1(C)F
EC50 [3]: 48 µg/mL (≈ 102 µM)
EC50 [4]: > 100 µg/mL
IC50 [5]: > 100 µg/mL

C[C@]1(O)[C@@H](CO)O[C@H](n2cnc3c(NC4CC4)ncnc32)[C@]1(C)F
Activity [1]: inactive
Activity [2]: inactive

C[C@]1(O)[C@@H](CO)O[C@H](n2cnc3c(NCC4CC4)ncnc32)[C@]1(C)F
Activity [1]: inactive
Activity [2]: inactive

CC(=O)O[C@@]1(C)[C@@H](COC(=O)c2ccccc2)O[C@H](n2cnc3c(NC4CCC4)ncnc32)[C@]1(C)F
Activity [1]: inactive
Activity [2]: inactive

CCOc1ncnc2c1ncn2[C@H]1O[C@H](CO)[C@](C)(O)[C@@]1(C)F
Activity [1]: inactive
Activity [2]: inactive

C[C@]1(O)[C@@H](CO)O[C@H](n2cnc3c(NC4CCC4)ncnc32)[C@]1(C)F
Activity [1]: inactive
Activity [2]: inactive

CC(=O)O[C@@]1(C)[C@@H](COC(=O)c2ccccc2)O[C@H](n2cnc3c(NC4CC4)ncnc32)[C@]1(C)F
Activity [1]: inactive
Activity [2]: inactive

CC(=O)O[C@]1(C)[C@@H](COC(=O)c2ccccc2)O[C@H](n2cnc3c(Cl)ncnc32)[C@]1(C)F
Activity [1]: inactive
Activity [2]: inactive

CC(=O)O[C@@]1(C)[C@@H](COC(=O)c2ccccc2)O[C@H](n2cnc3c(O)ncnc32)[C@]1(C)F
Activity [1]: inactive
Activity [2]: inactive

CN1CCN(c2ncnc3c2ncn3[C@H]2O[C@H](CO)[C@](C)(O)[C@@]2(C)F)CC1
Activity [1]: inactive
Activity [2]: inactive

C[C@]1(O)[C@@H](CO)O[C@H](n2cnc3c(N4CCOCC4)ncnc32)[C@]1(C)F
Activity [1]: inactive
Activity [2]: inactive

CC(=O)O[C@@]1(C)[C@@H](COC(=O)c2ccccc2)O[C@@H](n2cnc3c(NCC4CC4)ncnc32)[C@]1(C)F
EC50 [3]: 32 µg/mL (≈ 64.3 µM)
EC50 [4]: 17 µg/mL (≈ 34.2 µM)
IC50 [5]: > 100 µg/mL

CC(=O)O[C@@]1(C)[C@@H](COC(=O)c2ccccc2)O[C@@H](n2cnc3c(NCc4ccc(F)cc4)ncnc32)[C@]1(C)F
EC50 [3]: 32 µg/mL (≈ 58 µM)
EC50 [4]: 30 µg/mL (≈ 54.4 µM)
IC50 [5]: 36 µg/mL (≈ 65.3 µM)

CC(=O)O[C@@]1(C)[C@@H](COC(=O)c2ccccc2)O[C@H](n2cnc3c(N4CCOCC4)ncnc32)[C@]1(C)F
Activity [1]: inactive
Activity [2]: inactive

CC(=O)O[C@@]1(C)[C@@H](COC(=O)c2ccccc2)O[C@H](n2cnc3c(NCC4CC4)ncnc32)[C@]1(C)F
Activity [1]: inactive
Activity [2]: inactive

CC(=O)O[C@@]1(C)[C@@H](COC(=O)c2ccccc2)O[C@@H](n2cnc3c(NCc4ccco4)ncnc32)[C@]1(C)F
EC50 [3]: 31 µg/mL (≈ 59.2 µM)
EC50 [4]: 32 µg/mL (≈ 61.1 µM)
IC50 [5]: > 100 µg/mL

CC(=O)O[C@@]1(C)[C@@H](COC(=O)c2ccccc2)O[C@H](n2cnc3c(N4CCN(C)CC4)ncnc32)[C@]1(C)F
Activity [1]: inactive
Activity [2]: inactive

CC(=O)O[C@@]1(C)[C@@H](COC(=O)c2ccccc2)O[C@@H](n2cnc3c(N4CCOCC4)ncnc32)[C@]1(C)F
EC50 [3]: 24 µg/mL (≈ 46.7 µM)
EC50 [4]: 25 µg/mL (≈ 48.7 µM)
IC50 [5]: > 100 µg/mL

CC(=O)O[C@@]1(C)[C@@H](COC(=O)c2ccccc2)O[C@@H](n2cnc3c(Cl)ncnc32)[C@]1(C)F
EC50 [3]: 7.1 µg/mL (≈ 15.3 µM)
EC50 [4]: 3.7 µg/mL (≈ 7.99 µM)
IC50 [5]: 18 µg/mL (≈ 38.9 µM)
EC50 [6]: 1.76 µg/mL (≈ 3.8 µM)
EC50 [7]: 1.2 µg/mL (≈ 2.59 µM)
EC90 [8]: 6.3 µg/mL (≈ 13.6 µM)
EC50 [9]: 1.2 µg/mL (≈ 2.59 µM)
EC50 [10]: 1.26 µg/mL (≈ 2.72 µM)
Ratio IC50/EC50 [11]: 15
Ratio IC50/EC50 [12]: 2.9
Ratio IC50/EC50 [13]: 15
EC90 [14]: 4.4 µg/mL (≈ 9.51 µM)

C[C@]1(O)[C@@H](CO)O[C@H](n2cnc3c(NCc4ccco4)ncnc32)[C@]1(C)F
Activity [1]: inactive
Activity [2]: inactive

CC(=O)O[C@@]1(C)[C@@H](COC(=O)c2ccccc2)O[C@@H](n2cnc3c(NC4CCC4)ncnc32)[C@]1(C)F
EC50 [3]: 23 µg/mL (≈ 46.2 µM)
EC50 [4]: 27 µg/mL (≈ 54.3 µM)
IC50 [5]: > 100 µg/mL

C[C@]1(F)[C@H](n2cnc3c(N)ncnc32)O[C@H](CO)[C@@]1(C)O
EC50 [3]: > 100 µg/mL
EC50 [4]: > 100 µg/mL
IC50 [5]: > 100 µg/mL

CC(=O)O[C@@]1(C)[C@@H](COC(=O)c2ccccc2)O[C@@H](n2cnc3c(NC4CC4)ncnc32)[C@]1(C)F
EC50 [3]: 50 µg/mL (≈ 103 µM)
EC50 [4]: 20 µg/mL (≈ 41.4 µM)
IC50 [5]: > 100 µg/mL

CC(=O)O[C@@]1(C)[C@@H](COC(=O)c2ccccc2)O[C@H](n2cnc3c(Cl)ncnc32)[C@]1(C)F
Activity [1]: inactive
Activity [2]: inactive

CC(=O)O[C@@]1(C)[C@@H](COC(=O)c2ccccc2)O[C@H](n2cnc3c(NCc4ccco4)ncnc32)[C@]1(C)F
Activity [1]: inactive
Activity [2]: inactive

CC(=O)O[C@@]1(C)[C@@H](COC(=O)c2ccccc2)O[C@@H](n2cnc3c(N4CCN(C)CC4)ncnc32)[C@]1(C)F
EC50 [3]: > 100 µg/mL
EC50 [4]: 42 µg/mL (≈ 79.8 µM)
IC50 [5]: > 100 µg/mL

CC(=O)O[C@]1(C)[C@@H](COC(=O)c2ccccc2)O[C@@H](n2cnc3c(Cl)ncnc32)[C@]1(C)F
EC50 [3]: > 100 µg/mL
EC50 [4]: > 100 µg/mL
IC50 [5]: > 100 µg/mL

CC(=O)O[C@@]1(C)[C@@H](COC(=O)c2ccccc2)O[C@@H](n2cnc3c(O)ncnc32)[C@]1(C)F
EC50 [3]: 33 µg/mL (≈ 74.3 µM)
EC50 [4]: 65 µg/mL (≈ 146 µM)
IC50 [5]: > 100 µg/mL

C[C@]1(F)[C@@H](n2cnc3c(N)ncnc32)O[C@H](CO)[C@@]1(C)O
Activity [1]: inactive
Activity [2]: inactive

C[C@]1(O)[C@@H](CO)O[C@H](n2cnc3c(NCc4ccc(F)cc4)ncnc32)[C@]1(C)F
Activity [1]: inactive
Activity [2]: inactive
